Experimental data: ChEMBL document CHEMBL1152788, “Naphthylisopropylamine and N-benzylamphetamine derivatives as monoamine oxidase inhibitors” (Bioorg Med Chem, 2009)
pKi: −log10 of the molar value. Where a name gives a salt, the structure may show the parent alone.

Assays:
[1] = target: T1, Amine oxidase [flavin-containing] B (Rattus norvegicus, UniProt P19643); test: Inhibition of MAOB in rat brain mitochondria
T1 sequence (P19643 whole entry): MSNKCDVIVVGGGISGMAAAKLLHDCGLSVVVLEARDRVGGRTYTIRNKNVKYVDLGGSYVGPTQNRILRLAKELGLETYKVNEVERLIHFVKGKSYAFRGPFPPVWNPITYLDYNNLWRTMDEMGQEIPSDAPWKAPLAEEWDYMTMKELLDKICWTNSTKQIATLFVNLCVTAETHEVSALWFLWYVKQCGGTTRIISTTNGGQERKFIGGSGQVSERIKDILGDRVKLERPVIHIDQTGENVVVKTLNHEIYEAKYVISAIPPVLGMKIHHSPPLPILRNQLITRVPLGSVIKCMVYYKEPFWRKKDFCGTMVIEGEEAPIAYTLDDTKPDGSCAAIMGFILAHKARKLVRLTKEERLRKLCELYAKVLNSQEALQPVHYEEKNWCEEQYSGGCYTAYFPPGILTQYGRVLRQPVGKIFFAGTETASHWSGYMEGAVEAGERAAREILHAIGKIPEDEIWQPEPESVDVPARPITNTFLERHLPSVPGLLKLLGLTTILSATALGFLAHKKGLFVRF
How it was run: (§1)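 Substrate is 5-HT for MAO-A and DMAPEA for MAO-B. Substrates and their metabolites are measured by HPLC with electrochemical detection. Percent inhibition is taken against enzyme treated the same way without inhibitor and plotted against −log inhibitor concentration to give IC50. Runs are at least two independent experiments, each in triplicate. Ki is from IC50 by Cheng–Prusoff, using the substrate's Km.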

[2] = target: T2, Amine oxidase [flavin-containing] A (Rattus norvegicus, UniProt P21396); test: Inhibition of MAOA in rat brain mitochondria; how it was run: as §1
T2 sequence (P21396 whole entry): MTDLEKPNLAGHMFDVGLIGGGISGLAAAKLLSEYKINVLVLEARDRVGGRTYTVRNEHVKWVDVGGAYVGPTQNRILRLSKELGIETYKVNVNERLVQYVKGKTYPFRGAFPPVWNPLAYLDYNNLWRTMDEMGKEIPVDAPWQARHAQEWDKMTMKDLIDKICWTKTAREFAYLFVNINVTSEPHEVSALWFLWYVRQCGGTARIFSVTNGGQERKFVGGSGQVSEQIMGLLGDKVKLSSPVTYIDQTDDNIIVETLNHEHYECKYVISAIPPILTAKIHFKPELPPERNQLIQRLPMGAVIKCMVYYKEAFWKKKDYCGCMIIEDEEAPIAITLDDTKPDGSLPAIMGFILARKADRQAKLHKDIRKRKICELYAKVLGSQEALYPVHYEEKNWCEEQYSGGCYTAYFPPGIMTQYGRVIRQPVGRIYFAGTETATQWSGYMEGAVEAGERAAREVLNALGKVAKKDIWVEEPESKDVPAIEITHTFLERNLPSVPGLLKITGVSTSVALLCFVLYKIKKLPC

`CCOc1ccc(CC(C)N)cc1` (stereo unspecified) gave a pKi [1] of less than 4.00 and a pKi [2] of 6.66.
Compound `COc1ccc2cc(CC(C)N)ccc2c1` (stereo unspecified) has a pKi [1] of 4.79 and a pKi [2] of 6.74.
`CCCCOc1ccc2cc(CC(C)N)ccc2c1` (stereo unspecified) showed a pKi [2] of 5.82.
For `CCOc1ccc2cc(CC(C)N)ccc2c1` (stereo unspecified), the pKi [1] was 4.87 and the pKi [2] was 6.35.
In the case of `CSc1ccc2cc(CC(C)N)ccc2c1` (stereo unspecified), the pKi [2] was 6.30.
With `CCCOc1ccc(CC(C)N)cc1` (stereo unspecified) the pKi [1] was less than 4.00 and the pKi [2] was 6.89.
`CCCCOc1ccc2cc(CC(C)NCc3ccccc3)ccc2c1` (stereo unspecified) showed a pKi [1] of 4.65 and a pKi [2] of 4.84.
With `CC(N)Cc1ccc2cc(OCc3ccccc3)ccc2c1` (stereo unspecified) the pKi [1] was 5.59 and the pKi [2] was 5.42.
In the case of `CCCCOc1ccc(CC(C)N)cc1` (stereo unspecified), the pKi [1] was less than 4.00 and the pKi [2] was 6.49.
`CC(N)Cc1ccc(OCc2ccccc2)cc1` (stereo unspecified) gave a pKi [1] of 6.15 and a pKi [2] of 5.47.
In the case of `CSc1ccc(CC(C)NCc2ccc(O)cc2)cc1` (stereo unspecified), the pKi [1] was less than 4.00 and the pKi [2] was less than 4.00.
`COc1ccc(CNC(C)Cc2ccc(SC)cc2)cc1` (stereo unspecified) gave a pKi [2] of less than 4.00.
Work on `CCCCOc1ccc(CNC(C)Cc2ccc(SC)cc2)cc1` (stereo unspecified) yielded a pKi [2] of 4.05.
In the case of `CSc1ccc(CC(C)NCc2ccccc2)cc1` (stereo unspecified), the pKi [1] was less than 4.00 and the pKi [2] was less than 4.00.
Work on `CSc1ccc(CC(C)NCc2ccc(OCc3ccccc3)cc2)cc1` (stereo unspecified) yielded a pKi [2] of less than 4.00.
In the case of `CC(N)Cc1cccc2ccccc12` (stereo unspecified), the pKi [1] was less than 4.00 and the pKi [2] was 5.25.
`CC(N)Cc1ccc2ccccc2c1` (stereo unspecified) gave a pKi [1] of less than 4.00 and a pKi [2] of 6.38.
`CCCOc1ccc2cc(CC(C)N)ccc2c1` (stereo unspecified) gave a pKi [1] of 4.87 and a pKi [2] of 6.17.
Compound `COc1ccc2cc(CC(C)NCc3ccccc3)ccc2c1` (stereo unspecified) has a pKi [1] of 4.61 and a pKi [2] of 5.16.
`CSc1ccc(CC(C)N)cc1` (stereo unspecified) [4-METHYLTHIOAMPHETAMINE] showed a pKi [2] of 6.60.
With `CC(N)Cc1ccccc1` (stereo unspecified) [AMPHETAMINE SULFATE] the pKi [2] was 4.91.
With `COc1ccc(CC(C)N)cc1` (stereo unspecified) [PARA-METHOXYAMPHETAMINE] the pKi [2] was 6.60.
